Source: PubChem BioAssay (several laboratories)
An excerpt weighted towards active compounds, which were near 2.9% of everything screened.
VIM-2 inh: VIM-2 metallo-beta-lactamase inhibitors, primary screen, biochemical, epi-absorbance readout, Pseudomonas aeruginosa enzyme; purified VIM-2, nitrocefin hydrolysis, epi-absorbance fluorescence; inhibition, % at 5.6 µM; 290,000 compounds, 0.89% hits;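 active means inhibition above the mean of all tested compounds plus 3 SD, cutoff set per screening run, cut at about 7.5% in these data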;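 further: red hydrolysis product quenches plate fluorescence so inhibitors raise well fluorescence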
IMP-1 inhibitor: IMP-1 metallo-beta-lactamase inhibitors, primary screen, biochemical, epi-absorbance readout, Pseudomonas aeruginosa enzyme; metallo-beta-lactamase IMP-1 (Pseudomonas aeruginosa); purified IMP-1, nitrocefin hydrolysis, epi-absorbance fluorescence; inhibition, % at 5.6 µM; 290,000 compounds, 0.45% hits; AID 1556, 2009;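 active means inhibition above the mean plus 3 SD of all compounds in the same screening run, cut at about 4.5% in these data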
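Assay system: purified IMP-1; Quantity: IMP-1 0.2 nM before substrate addition; Medium: HEPES buffer pH 7.1 with ZnSO4 and Brij 35; Incubation: 15 min enzyme–compound preincubation, then 25 min nitrocefin reaction, 25 °C; Signal: fluorescence quenching readout, ex 480/em 530 nm; Controls: DMSO with and without IMP-1; Repeats: singlicate testing.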
Mot1-301 SUMO: yeast Mot1-301 growth rescue at high temperature, primary screen, SUMOylation pathway inhibitor project, S. cerevisiae, ATP luminescence, 38.5C | S. cerevisiae Mot1-301 growth rescue; percent above DMSO median, 100 means doubled | growth rescue, % at 18.8 µM | AID 2716, 2010 | 320,000 compounds, 1% hits;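 active means every valid replicate shows activation above 250% relative to neutral control wells; inactive means the rest, any valid replicate at or below 250%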
NLRP3 yeast inh: NALP3 inflammasome inhibitors in reconstituted yeast, primary screen, luminescence, uHTS; Yeast reconstituted NLRP3/ASC/caspase-1, beta-gal luminescence, 24 h; inhibition, % at 10 µM; 330,000 compounds, 0.39% hits;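 active means inhibition of 50% or more; inactive means inhibition below 50%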
NALP1 inh: NALP1 inflammasome inhibitors in reconstituted yeast, colorimetric, S. cerevisiae, triplicate retest. AID 2071, 2009. S. cerevisiae NALP1/ASC/caspase-1 growth, X-gal OD620, 72 h. 280,000 compounds, 0.61% hits. inhibition, % at 10 µM; in the data active means inhibition mostly above about 24%, no sharp cut-off; inactive means mostly below about 32%
PolyA inh: polyadenylation inhibitors in yeast reporter cells, primary screen, luminescence, S. cerevisiae; S. cerevisiae SKY197-pL101 polyadenylation reporter, beta-gal luminescence; efflux-impaired pdr1/pdr3 knockout yeast; score 100 = 6 SD above DMSO; AID 1875, 2009; activity score, % at 12 µM; 300,000 compounds, 0.02% hits;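 active means lowest replicate activity score at least 50, where 100 means six control SD above control mean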;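 further: yeast exposed to compound for 9 h at 30 °C; higher score means more reporter readthrough which indicates perturbed polyadenylation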
Yeast Mot1 SUMO: growth restoration of Mot1-301 yeast on galactose, dose response, SUMO pathway inhibitor project, whole organism, S. cerevisiae, ATP luminescence, cherry-picked samples; growth activity, percent, % at 42 µM; shares compounds with Mot1-301 SUMO; S. cerevisiae Mot1-301 galactose growth, 24 h; -100 = growth of slx-deleted rescue strain; 2,300 tested, under 10 active; AID 493004, 2010;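 active means Signal drops as the depositor expects, and the fitted half-maximal dose is no more than ten times the top valid tested dose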;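 further: more negative values mean stronger growth rescue toward the control strain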
A number is an active result; i = inactive; nt = no result shown; + = active, no number.

SMILES	VIM-2 inh	IMP-1 inhibitor	Mot1-301 SUMO	NLRP3 yeast inh	NALP1 inh	PolyA inh	Yeast Mot1 SUMO
CC1CN(Cc2ccccc2)c2nc3c(c(=O)[nH]c(=O)n3C)n2C1 (stereo unspecified)	i	i	475	i	nt	i	i
Cc1nn(S(=O)(=O)c2ccc(Br)cc2)c(C)c1S(=O)(=O)N1CCOCC1	i	i	i	i	i	i	nt
Cc1cc(C(=O)NNC(=O)c2cccc(N(C)C)c2)c(C)o1	i	i	i	i	i	i	nt
Cc1ccc(N(C(C)C(=O)Nc2ccc(S(=O)(=O)N3CCOCC3)cc2)S(C)(=O)=O)cc1 (stereo unspecified)	i	i	i	i	i	i	nt
CCOC(=O)C1CCCN(S(=O)(=O)CCNC(=O)c2ccc3c(c2)OCO3)C1 (stereo unspecified)	nt	nt	nt	i	nt	i	nt
O=C(CCN1CCN(c2ccccc2F)CC1)c1ccc(Br)cc1	i	i	i	i	i	i	nt
COC(=O)c1cc(S(=O)(=O)NCC2CCN(Cc3cc(C)ccc3C)CC2)c[nH]1	i	i	i	i	i	i	nt
COC(=O)Cc1c(C)c2ccc(OCC(=O)N3CCCC(C)C3)c(C)c2oc1=O (stereo unspecified)	i	i	i	i	i	i	nt
O=C(CN(Cc1ccco1)C(=O)CNS(=O)(=O)c1ccccc1)NCc1ccccc1	i	i	i	i	i	i	nt
CC(C)(C)CC(=O)N[C@@H](Cc1ccccc1)c1nc2ccccc2[nH]1	i	i	i	i	i	i	nt
COC(=O)c1sc2nc(-c3ccco3)ccc2c1N	i	i	i	i	i	i	nt
COc1cc(C(=O)COC(=O)c2cnc(C)cn2)ccc1OC(F)F	i	i	i	i	i	i	nt
COc1cc(OC)c(NC(=O)CN(C)S(=O)(=O)c2ccc(-c3ccc(=O)[nH]n3)s2)cc1Cl	i	i	i	i	i	i	nt
c1ccc(-c2csc(NC3CCCCC3)n2)cc1	i	i	922.7	i	i	i	i
O=C(CC(Cc1ccccc1)C(=O)O)Nc1ccc(F)cc1 (stereo unspecified)	i	i	i	i	i	i	nt
CC1CC(c2ccccc2)NS(=O)(=O)O1 (stereo unspecified)	i	i	517.7	i	i	i	i
CC(=O)Nc1cccc(NC(=O)COC(=O)CO/N=C(\C)c2ccc3c(c2)OCO3)c1	i	i	i	i	i	i	nt
O=C(Nc1cccc(Cl)c1)OCc1cncs1	i	i	+	i	i	i	i
CC(=O)c1ccc(N(CC(=O)NC2CCCCC2)C(=O)c2csnn2)cc1	i	i	i	i	i	i	nt
COc1ccc(N(C(=O)c2snc(C(N)=O)c2N)C(C(=O)NCc2ccc(F)cc2)c2ccc(O)cc2)cc1 (stereo unspecified)	i	i	i	i	i	i	nt
CCc1ccc(S(=O)(=O)NCc2cccnc2)cc1	i	i	571	i	i	i	i
CC1(C)Cc2nc3sc4c(OCc5ccccc5)ncnc4c3cc2CO1	i	i	+	i	i	i	i
O=C(CN1CCC(O)(c2ccc3c(c2)OCO3)CC1)N1CCOCC1	i	i	i	i	i	i	nt
Cc1cc(Cl)c2oc(C(=O)NC3CCC(O)CC3)c(C)c2c1 (stereo unspecified)	i	i	+	i	i	i	i
NC(=O)c1nsc(C(=O)N(Cc2ccc(F)cc2)C(C(=O)NC2CCCC2)c2ccco2)c1N (stereo unspecified)	i	i	876	i	i	i	i
SMILES	VIM-2 inh	IMP-1 inhibitor	Mot1-301 SUMO	NLRP3 yeast inh	NALP1 inh	PolyA inh	Yeast Mot1 SUMO
CCNCc1nc2cc(Cl)ccc2c(=O)[nH]1	i	i	831	i	i	i	i
O=C(CSc1nnc(Nc2ccccc2F)s1)NCC1CCCO1 (stereo unspecified)	nt	nt	i	i	nt	nt	nt
NC1=NC2(CCCC2)N=C(Nc2ccccc2)N1	i	i	722	i	i	i	i
N#Cc1ccsc1NC(=O)C1=COCCO1	nt	nt	i	i	nt	nt	nt
Cc1ccc(NC(=S)NNC(=O)c2ccc(N3CCOCC3)c([N+](=O)[O-])c2)cc1C	i	i	366	i	i	i	i
CCOC(=O)c1cnc2ccc(Cl)cc2c1N1CCN(C)CC1	i	i	616	i	i	i	i
CC(=O)Nc1ccc(S(=O)(=O)Nc2ccc3c(c2)C(=O)OC3)cc1	i	i	704	i	i	i	i
Cc1ccc(N(C(C)C(=O)O)S(=O)(=O)c2c(C)n[nH]c2C)cc1 (stereo unspecified)	i	i	530.7	i	i	i	i
O=C(c1cccs1)N(C(=O)c1cccs1)c1ccc(Br)cn1	i	i	481.6	i	i	i	i
Cc1cc(Cl)c2oc(C(=O)NCC(C)(C)N3CCOCC3)c(C)c2c1	i	i	i	i	i	i	nt
O=C(NCCN1CCOCC1)c1cc(-c2ccc(F)cc2)on1	i	i	i	i	i	i	nt
Cc1ccc(S(=O)(=O)N2CCN(C(=O)CN3C(=O)CNC3=O)CC2)cc1	nt	nt	i	i	nt	nt	nt
COc1ccc(NS(=O)(=O)c2ccc(NC(=O)c3ccc(N(C)S(C)(=O)=O)cc3)cc2)c(OC)c1	i	i	i	i	i	i	nt
Cc1cc(C)c(NC(=O)CCN2CCN(Cc3ccccc3)CC2)c(C)c1	nt	nt	465.1	i	nt	i	i
CCOc1cc(-c2ccccc2)nc(N)n1	i	i	460	i	i	i	i
CCOC(=O)CSc1nc2ccccc2c(=O)[nH]1	i	i	i	i	nt	i	nt
CC(=O)c1ccccc1C(=O)N1CCCC(N2CCN(Cc3ccc4c(c3)OCO4)CC2)C1 (stereo unspecified)	i	i	360	i	i	i	i
COc1ccc(NC(=O)CC(C)C)c(OC)c1	i	i	789	i	i	i	i
Cc1ccc(C)c(C(C)NC(=O)c2ccncc2)c1 (stereo unspecified)	i	i	752	i	i	i	i
CC(C)(C)NC(=O)C(c1cccs1)N(Cc1cccs1)C(=O)c1ccc(CN2CCOCC2)o1 (stereo unspecified)	i	i	+	i	i	i	i
CN(C)S(=O)(=O)c1ccc(Cl)c(NC(=O)CN2C(=O)NC(C)(C3CC3)C2=O)c1 (stereo unspecified)	i	i	651.1	i	nt	i	i
Cn1c(Cn2nnc3ccccc32)nnc1SCC(=O)c1ccc(F)cc1	i	i	785	i	i	i	i
Oc1c(Br)cc(Br)cc1/C=N/n1c(-c2ccccc2)n[nH]c1=S	i	22	644	i	i	i	i
COc1ccc(NC2CC(=O)N(C(C)C)C2=O)cc1 (stereo unspecified)	i	i	507	i	nt	i	i
